Assay results published in ChEMBL document CHEMBL1136530, “Synthesis, stereochemical assignment and biological activity of a novel series of C-4" modified aza-macrolides” (2003).
In brackets after ≈: the same amount, converted by molar mass.

How the values were obtained:
Assay type in all cases: functional
[1] = system: Escherichia coli; test: Minimum inhibitory concentration against Escherichia coli
[2] = system: Pasteurella multocida; test: Minimum inhibitory concentration against Pasteurella multocida
Summary of the method: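 P. multocida strain 59A0067 (turkey origin), grown overnight on BHI plates; colonies in saline at OD625 0.09 (0.5 McFarland), diluted 1:100 in BHI broth. Two-fold serial dilutions in BHI microdilution, about 5×10⁵ cfu/mL final, 37 °C for 18 h. MIC is the lowest concentration with A600 ≤ 0.025.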

[3] = system: Mus musculus; test: In vivo effective dose against Pasteurella multocida infection in mouse
Summary of the method: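 Mice infected with P. multocida serotype 5A. Subcutaneous dosing 0.5 h post-infection at 5 to 80 mg/kg. ED50 calculated from the number of mice surviving four days after infection.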

SMILES | MIC [1] | MIC [2] | ED50 [3]
CC#C[C@@]1(O)[C@H](C)O[C@@H](O[C@H]2[C@H](C)[C@@H](O[C@@H]3O[C@H](C)C[C@H](N(C)C)[C@H]3O)[C@](C)(O)C[C@@H](C)CN[C@H](C)[C@@H](O)[C@](C)(O)[C@@H](CC)OC(=O)[C@@H]2C)C[C@@]1(C)OC | 1.56 µg/mL (≈ 2.02 µM) | 0.2 µg/mL (≈ 0.259 µM) | 21 mg/kg
CC[C@H]1OC(=O)[C@H](C)[C@@H](O[C@H]2C[C@@](C)(OC)[C@@](O)(c3cccnc3)[C@H](C)O2)[C@H](C)[C@@H](O[C@@H]2O[C@H](C)C[C@H](N(C)C)[C@H]2O)[C@](C)(O)C[C@@H](C)CN[C@H](C)[C@@H](O)[C@]1(C)O | 3.13 µg/mL (≈ 3.85 µM) | 0.39 µg/mL (≈ 0.48 µM) | > 40 mg/kg
C#C[C@@]1(O)[C@H](C)O[C@@H](O[C@H]2[C@H](C)[C@@H](O[C@@H]3O[C@H](C)C[C@H](N(C)C)[C@H]3O)[C@](C)(O)C[C@@H](C)CN[C@H](C)[C@@H](O)[C@](C)(O)[C@@H](CC)OC(=O)[C@@H]2C)C[C@@]1(C)OC | 3.13 µg/mL (≈ 4.12 µM) | < 0.1 µg/mL | 24 mg/kg
CC[C@H]1OC(=O)[C@H](C)[C@@H](O[C@H]2C[C@@](C)(OC)[C@@](O)(C#CCN(C)C)[C@H](C)O2)[C@H](C)[C@@H](O[C@@H]2O[C@H](C)C[C@H](N(C)C)[C@H]2O)[C@](C)(O)C[C@@H](C)CN(C)[C@H](C)[C@@H](O)[C@]1(C)O | 0.39 µg/mL (≈ 0.47 µM) | 0.1 µg/mL (≈ 0.12 µM) | 40 mg/kg
CC[C@H]1OC(=O)[C@H](C)[C@@H](O[C@H]2C[C@@](C)(OC)[C@@](O)(c3cc4ccccc4n3C)[C@H](C)O2)[C@H](C)[C@@H](O[C@@H]2O[C@H](C)C[C@H](N(C)C)[C@H]2O)[C@](C)(O)C[C@@H](C)CN(C)[C@H](C)[C@@H](O)[C@]1(C)O | 6.25 µg/mL (≈ 7.12 µM) | 0.39 µg/mL (≈ 0.444 µM) | > 40 mg/kg
CC[C@H]1OC(=O)[C@H](C)[C@@H](O[C@H]2C[C@@](C)(OC)[C@@](O)(c3cccs3)[C@H](C)O2)[C@H](C)[C@@H](O[C@@H]2O[C@H](C)C[C@H](N(C)C)[C@H]2O)[C@](C)(O)C[C@@H](C)CN[C@H](C)[C@@H](O)[C@]1(C)O | 3.13 µg/mL (≈ 3.83 µM) | 0.78 µg/mL (≈ 0.955 µM) | > 80 mg/kg
CC[C@H]1OC(=O)[C@H](C)[C@@H](O[C@H]2C[C@@](C)(OC)[C@@](O)(c3cc4ccccc4n3C)[C@H](C)O2)[C@H](C)[C@@H](O[C@@H]2O[C@H](C)C[C@H](N(C)C)[C@H]2O)[C@](C)(O)C[C@@H](C)CN[C@H](C)[C@@H](O)[C@]1(C)O | 3.13 µg/mL (≈ 3.62 µM) | 0.2 µg/mL (≈ 0.231 µM) | > 40 mg/kg
CCC[C@@]1(O)[C@H](C)O[C@@H](O[C@H]2[C@H](C)[C@@H](O[C@@H]3O[C@H](C)C[C@H](N(C)C)[C@H]3O)[C@](C)(O)C[C@@H](C)CN[C@H](C)[C@@H](O)[C@](C)(O)[C@@H](CC)OC(=O)[C@@H]2C)C[C@@]1(C)OC | 1.56 µg/mL (≈ 2.01 µM) | 0.2 µg/mL (≈ 0.257 µM) | 81 mg/kg
CC[C@H]1OC(=O)[C@H](C)[C@@H](O[C@H]2C[C@@](C)(OC)[C@](C)(O)[C@H](C)O2)[C@H](C)[C@@H](O[C@@H]2O[C@H](C)C[C@H](N(C)C)[C@H]2O)[C@](C)(O)C[C@@H](C)CN[C@H](C)[C@@H](O)[C@]1(C)O | 0.78 µg/mL (≈ 1.04 µM) | < 0.1 µg/mL | 28 mg/kg
CC[C@H]1OC(=O)[C@H](C)[C@@H](O[C@H]2C[C@@](C)(OC)[C@@]3(CO3)[C@H](C)O2)[C@H](C)[C@@H](O[C@@H]2O[C@H](C)C[C@H](N(C)C)[C@H]2O)[C@](C)(O)C[C@@H](C)CN[C@H](C)[C@@H](O)[C@]1(C)O | 1.56 µg/mL (≈ 2.09 µM) | < 0.1 µg/mL | 31 mg/kg
CC[C@H]1OC(=O)[C@H](C)[C@@H](O[C@H]2C[C@@](C)(OC)[C@@](O)(CSC)[C@H](C)O2)[C@H](C)[C@@H](O[C@@H]2O[C@H](C)C[C@H](N(C)C)[C@H]2O)[C@](C)(O)C[C@@H](C)CN[C@H](C)[C@@H](O)[C@]1(C)O | 3.13 µg/mL (≈ 3.94 µM) | 0.1 µg/mL (≈ 0.126 µM) | 44 mg/kg
CC[C@H]1OC(=O)[C@H](C)[C@@H](O[C@H]2C[C@@](C)(OC)[C@@](O)(c3ccco3)[C@H](C)O2)[C@H](C)[C@@H](O[C@@H]2O[C@H](C)C[C@H](N(C)C)[C@H]2O)[C@](C)(O)C[C@@H](C)CN[C@H](C)[C@@H](O)[C@]1(C)O | 1.56 µg/mL (≈ 1.95 µM) | 0.2 µg/mL (≈ 0.25 µM) | 72 mg/kg
C#C[C@@]1(O)[C@H](C)O[C@@H](O[C@H]2[C@H](C)[C@@H](O[C@@H]3O[C@H](C)C[C@H](N(C)C)[C@H]3O)[C@](C)(O)C[C@@H](C)CN(C)[C@H](C)[C@@H](O)[C@](C)(O)[C@@H](CC)OC(=O)[C@@H]2C)C[C@@]1(C)OC | 0.78 µg/mL (≈ 1.01 µM) | 0.1 µg/mL (≈ 0.129 µM) | 33 mg/kg
CC[C@H]1OC(=O)[C@H](C)[C@@H](O[C@H]2C[C@@](C)(OC)[C@@](O)(CCO)[C@H](C)O2)[C@H](C)[C@@H](O[C@@H]2O[C@H](C)C[C@H](N(C)C)[C@H]2O)[C@](C)(O)C[C@@H](C)CN[C@H](C)[C@@H](O)[C@]1(C)O | 6.25 µg/mL (≈ 8.02 µM) | 0.39 µg/mL (≈ 0.501 µM) | 
CC[C@H]1OC(=O)[C@H](C)[C@@H](O[C@H]2C[C@@](C)(OC)[C@]3(CO3)[C@H](C)O2)[C@H](C)[C@@H](O[C@@H]2O[C@H](C)C[C@H](N(C)C)[C@H]2O)[C@](C)(O)C[C@@H](C)CN[C@H](C)[C@@H](O)[C@]1(C)O | 3.13 µg/mL (≈ 4.19 µM) | 0.1 µg/mL (≈ 0.134 µM) | 
CC[C@H]1OC(=O)[C@H](C)[C@@H](O[C@H]2C[C@@](C)(OC)[C@@](O)(CCCOC)[C@H](C)O2)[C@H](C)[C@@H](O[C@@H]2O[C@H](C)C[C@H](N(C)C)[C@H]2O)[C@](C)(O)C[C@@H](C)CN(C)[C@H](C)[C@@H](O)[C@]1(C)O | 1.56 µg/mL (≈ 1.9 µM) | 0.1 µg/mL (≈ 0.122 µM) | > 80 mg/kg
CC[C@H]1OC(=O)[C@H](C)[C@@H](O[C@H]2C[C@@](C)(OC)[C@@](O)(CC)[C@H](C)O2)[C@H](C)[C@@H](O[C@@H]2O[C@H](C)C[C@H](N(C)C)[C@H]2O)[C@](C)(O)C[C@@H](C)CN[C@H](C)[C@@H](O)[C@]1(C)O | 1.56 µg/mL (≈ 2.04 µM) | 0.2 µg/mL (≈ 0.262 µM) | 61 mg/kg
CC[C@H]1OC(=O)[C@H](C)[C@@H](O[C@H]2C[C@@](C)(OC)[C@@](O)(C#CCOC)[C@H](C)O2)[C@H](C)[C@@H](O[C@@H]2O[C@H](C)C[C@H](N(C)C)[C@H]2O)[C@](C)(O)C[C@@H](C)CN(C)[C@H](C)[C@@H](O)[C@]1(C)O | 0.39 µg/mL (≈ 0.477 µM) | 0.05 µg/mL (≈ 0.0612 µM) | 29 mg/kg
CC[C@H]1OC(=O)[C@H](C)[C@@H](O[C@H]2C[C@@](C)(OC)[C@@](O)(CCCOC)[C@H](C)O2)[C@H](C)[C@@H](O[C@@H]2O[C@H](C)C[C@H](N(C)C)[C@H]2O)[C@](C)(O)C[C@@H](C)CN[C@H](C)[C@@H](O)[C@]1(C)O | 0.78 µg/mL (≈ 0.966 µM) | 0.2 µg/mL (≈ 0.248 µM) | 49 mg/kg
CC[C@H]1OC(=O)[C@H](C)[C@@H](O[C@H]2C[C@@](C)(OC)[C@@](O)(c3ccccn3)[C@H](C)O2)[C@H](C)[C@@H](O[C@@H]2O[C@H](C)C[C@H](N(C)C)[C@H]2O)[C@](C)(O)C[C@@H](C)CN[C@H](C)[C@@H](O)[C@]1(C)O | 3.13 µg/mL (≈ 3.85 µM) | 0.78 µg/mL (≈ 0.961 µM) | > 40 mg/kg
CC#C[C@@]1(O)[C@H](C)O[C@@H](O[C@H]2[C@H](C)[C@@H](O[C@@H]3O[C@H](C)C[C@H](N(C)C)[C@H]3O)[C@](C)(O)C[C@@H](C)CN(C)[C@H](C)[C@@H](O)[C@](C)(O)[C@@H](CC)OC(=O)[C@@H]2C)C[C@@]1(C)OC | 1.56 µg/mL (≈ 1.98 µM) | 0.2 µg/mL (≈ 0.254 µM) | 42 mg/kg
CCCC[C@@]1(O)[C@H](C)O[C@@H](O[C@H]2[C@H](C)[C@@H](O[C@@H]3O[C@H](C)C[C@H](N(C)C)[C@H]3O)[C@](C)(O)C[C@@H](C)CN[C@H](C)[C@@H](O)[C@](C)(O)[C@@H](CC)OC(=O)[C@@H]2C)C[C@@]1(C)OC | 12.5 µg/mL (≈ 15.8 µM) | 0.78 µg/mL (≈ 0.986 µM) | 
CC[C@H]1OC(=O)[C@H](C)[C@@H](O[C@H]2C[C@@](C)(OC)[C@@](O)(C#CCOC)[C@H](C)O2)[C@H](C)[C@@H](O[C@@H]2O[C@H](C)C[C@H](N(C)C)[C@H]2O)[C@](C)(O)C[C@@H](C)CN[C@H](C)[C@@H](O)[C@]1(C)O | 3.13 µg/mL (≈ 3.9 µM) | 0.2 µg/mL (≈ 0.249 µM) | 20 mg/kg
CC[C@H]1OC(=O)[C@H](C)[C@@H](O[C@H]2C[C@@](C)(OC)[C@@](O)(c3nccn3C)[C@H](C)O2)[C@H](C)[C@@H](O[C@@H]2O[C@H](C)C[C@H](N(C)C)[C@H]2O)[C@](C)(O)C[C@@H](C)CN(C)[C@H](C)[C@@H](O)[C@]1(C)O | 0.39 µg/mL (≈ 0.47 µM) | 0.05 µg/mL (≈ 0.0603 µM) | 
CC[C@H]1OC(=O)[C@H](C)[C@@H](O[C@H]2C[C@@](C)(OC)[C@@](O)(c3ccccc3)[C@H](C)O2)[C@H](C)[C@@H](O[C@@H]2O[C@H](C)C[C@H](N(C)C)[C@H]2O)[C@](C)(O)C[C@@H](C)CN[C@H](C)[C@@H](O)[C@]1(C)O | 12.5 µg/mL (≈ 15.4 µM) | 3.13 µg/mL (≈ 3.86 µM) | 
CC[C@H]1OC(=O)CC(O)[C@H](C)[C@@H](OC2O[C@H](C)[C@@H](O)[C@H](N(C)C)[C@H]2O)[C@@H](CCN2C[C@H](C)C[C@H](C)C2)CC(C)C(=O)/C=C/C(C)=C/[C@@H]1CO[C@@H]1O[C@H](C)[C@@H](O)[C@@H](OC)[C@H]1OC (some centres not stated) | 50 µg/mL (≈ 57.5 µM) | 0.78 µg/mL (≈ 0.897 µM) | 
